Where two headings read alike, the source gives them in different places.
Key:
LPETG and GGG substrates = details: cited from earlier work
[1] = tested on: ubiquitin ligation substrates (Ub-(5)KDPGA(15)/PGA(15)-Ub; Ub-[…]/GGG-Ub); assay type: biochemical
M. mazei Connectase = test: Time course of the Connectase reaction with one primary substrate; assay type: biochemical; details: 0.9 µM M. mazei Connectase, 3.7 µM Ub-(5)KDPGA(10), 37 °C
Procedure, shortened: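 M. mazei Connectase-His6 incubated with His6-Ub-(5)KDPGA(10) primary substrate only, no secondary substrate. Buffer: 50 mM acetate/MES/Hepes, 150 mM NaCl, 50 mM KCl, 5 mM TCEP, pH 7.0. Time points were stopped with 2% SDS and run on Coomassie-stained 12% gels.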

[2] = tested on: Ub-(5)KDPGA(15) and PGA(15)-Ub substrates; test: Reaction rates of M. mazei Connectase at different temperatures; assay type: biochemical
Procedure, shortened: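 His6-Ub-(5)KDPGA(15) and PGA(15)-Ub-His6, each 6.25 µM, incubated with M. mazei Connectase-His6 at 400× lower concentration, at 25 °C, 37 °C or 50 °C. Buffer: 50 mM acetate/MES/Hepes, 150 mM NaCl, 50 mM KCl, 5 mM TCEP, pH 7.0. Time points were stopped with 2% SDS and run on Coomassie-stained 12% gels. Bands were quantified to give rates.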

B1: SrtA: S. aureus Sortase A without membrane anchor, reference ligase (protein)
chain: MRGSHHHHHHGSQAKPQIPKDKSKVAGYIEIPDADIKEPVYPGPATPEQLNRGVSFAEENESLDDQNISIAGHTFIDRPNYQFTNLKAAKKGSMVYFKVGNETRKYKMTSIRDVKPTDVEVLDEQKGKDKQLTLITCDDYNEKTGVWEKRKIFVATEVK
LPETG and GGG substrates
  kcat Ligation/kcat Hydrolysis: ≈ 3.3

B2: SrtA5*: evolved SrtA pentamutant with significantly increased activity (protein)
chain: MQAKPQIPKDKSKVAGYIEIPDADIKEPVYPGPATREQLNRGVSFAEENESLDDQNISIAGHTFIDRPNYQFTNLKAAKKGSMVYFKVGNETRKYKMTSIRNVKPTAVEVLDEQKGKDKQLTLITCDDYNEETGVWETRKIFVATEVKLEHHHHHH
[1]; Ub-GGSLPETGGG and GGG-Ub substrates, 37 °C
  ligase activity of SrtA5* compared with SrtA: ~100 x
LPETG and GGG substrates; read-out: KM GGG
  Km: 4700 µM
LPETG and GGG substrates; read-out: KM LPETG
  Km: 170 µM

B3: Ub-(5)KDPGA(10): C. subterraneum ubiquitin fused C-terminally to M. mazei MtrA residues 148 to 167 (protein)
chain: MHHHHHHGSMKIKIVPAVGGGSPLELEVAPNATVGAVRTKVCAMKKLPPDTTRLTYKGRALKDTETLESLGVADGDKFVLITRTVGGRELASKDPGAFDADPLVVEI
M. mazei Connectase
  fraction of substrate modified (conjugate with Connectase) at any time: ~7%

B4: M. mazei Connectase: sequence-specific protein ligase, monomeric homolog of 20S proteasome subunits from Methanosarcina mazei (protein)
chain: MTLVIAFIGKNGAVMAGDMREITFEGEKPDREKLEKELYSGSIVTDEEMQKKAEEFGVKITVADCKEKVSERNGVLVGEVSSAEGGVVKKRRLYASAGNFAIAELINTEMTLTSQGKGSNFIAFGNEFTKQVANKCFKDNWTKKSNLQDAVKILILCMETVARKTASVSKQFMIVQTASNADVLKVVEKDRNC
modifications: left off: Strep, C-terminal, kept
[1]; 100 µM substrates each, Connectase 50 °C, Sortase 37 °C
  ligase activity of Connectase relative to optimized SrtA5*: > 40 x
[1]; protein-protein ligation of two ubiquitin molecules, equimolar substrates
  ligation yield: ~50%
[2]
  temperature of maximum activity: 50 °C
